In ChEMBL document CHEMBL1121364, “Nucleoside conjugates as potential antitumor agents. 3. Synthesis and antitumor activity of 1-(beta-D-arabinofuranosyl)cytosine conjugates of corticosteroids” (1980):

Columns and labels:
L1210 [1] = assay: Antitumor activity in the mice with intraperitoneal implanted L1210 lymphoid leukemia at the dose of 75 mg/kg/day x 5 was determined as mean survival of treated group compared to untreated; 18.5/9.5; assay type: functional, Mus musculus
L1210 [2] = assay: Antitumor activity in the mice with intraperitoneal implanted L1210 lymphoid leukemia at the dose of 50 mg/kg/day x 5 was determined as mean survival of treated group compared to untreated; 19/8; assay type: functional, Mus musculus
Summary of the method: (§1)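 C3D2F1/J female mice (C3H/HeJ female × DBA/2J male), groups of six to eight, average weight 25 g. Inoculated ip with 1 × 10^6 L1210 ascites cells taken from DBA/2Ha donor mice bearing 3-5 day old tumors. Compounds were dissolved in 0.154 N NaOH, neutralized with 0.154 N HCl (final 0.9% NaCl), and given ip daily for 5 days from 24 h post-implant. Median survival T/C; ILS = (T/C − 1) × 100; 30-day survivors counted.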

L1210 [3] = assay: Antitumor activity in the mice with intraperitoneal implanted L1210 lymphoid leukemia at the dose of 25 mg/kg/day x 5 was determined as mean survival of treated group compared to untreated; 16/8.5; assay type: functional, Mus musculus; summary of the method: as §1
L1210 [4] = assay: Antitumor activity in mice with intraperitoneal implanted L1210 lymphoid leukemia at the dose 75 mg/kg/day x 5 was determined as weight change (g/mouse) on 8th day; assay type: functional
Summary of the method: (§2)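 C3D2F1/J female mice (C3H/HeJ × DBA/2J), groups of six to eight, average 25 g, inoculated ip with 1 × 10^6 L1210 ascites cells taken from DBA/2Ha donor mice carrying 3-5 day tumors. Compound dissolved in 0.154 N NaOH, then neutralized with 0.154 N HCl to give 0.9% NaCl. Given ip daily for 5 consecutive days starting 24 h after implantation. Body weight change per mouse recorded on day 8.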

L1210 [5] = assay: In Vitro evaluation for the antiproliferative activity by observing the growth inhibition of L1210 lymphoid leukemia cells in culture at 72 hour; assay type: functional, Mus musculus
Summary of the method: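 Growth of L1210 lymphoid leukemia cells in culture measured by Trypan blue exclusion of viable cells after 72 h of drug exposure. ED50 is the concentration giving 50% growth inhibition. In some runs the compound was first preincubated in medium at 37 °C for 24 or 48 h before the assay.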

L1210 [6] = assay: Antitumor activity in mice with intraperitoneal implanted L1210 lymphoid leukemia at the dose 25 mg/kg/day x 5 was determined as weight change (g/mouse) on 8th day; assay type: functional; summary of the method: as §2
L1210 [7] = assay: Antitumor activity in mice with intraperitoneal implanted L1210 lymphoid leukemia at the dose 50 mg/kg/day x 5 was determined as weight change (g/mouse) on 8th day; assay type: functional; summary of the method: as §2
L1210 [8] = assay: Antitumor activity in the mice with intraperitoneal implanted L1210 lymphoid leukemia at the dose 25 mg/kg/day x 5 was determined and number of animals survived on 30 th day were reported; 0/8; assay type: functional, Mus musculus
Summary of the method: (§3)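 Female C3D2F1/J mice (C3H/HeJ × DBA/2J), groups of six to eight, average weight 25 g. Each mouse got 1 × 10^6 L1210 ascites cells ip, taken from DBA/2Ha donor mice bearing 3-5 day tumors. Compound was dissolved in 0.154 N NaOH and neutralized with 0.154 N HCl (final 0.9% NaCl). Dosed ip daily ×5, starting 24 h after implant. Recorded body weight change on day 8, survival range, median survival and 30-day survivors. ILS = (T/C − 1) × 100.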

L1210 [9] = assay: Antitumor activity in the mice with intraperitoneal implanted L1210 lymphoid leukemia at the dose 50 mg/kg/day x 5 was determined as Survival time in days; Range is 17-24 days; assay type: functional, Mus musculus; summary of the method: as §3
L1210 [10] = assay: Antitumor activity in the mice with intraperitoneal implanted L1210 lymphoid leukemia at the dose 50 mg/kg/day x 5 was determined and number of animals survived on 30 th day were reported; 0/8; assay type: functional, Mus musculus; summary of the method: as §3
L1210 [11] = assay: Antitumor activity in the mice with intraperitoneal implanted L1210 lymphoid leukemia at the dose 75 mg/kg/day x 5 was determined and number of animals survived on 30 th day were reported; 1/8; assay type: functional, Mus musculus; summary of the method: as §1
L1210 [12] = assay: Antitumor activity in the mice with intraperitoneal implanted L1210 lymphoid leukemia at the dose 50 mg/kg/day x 5 was determined as percentage increase in the life span as compared with control tumor bearers; assay type: functional; details: Mus musculus, L1210, ip; summary of the method: as §1
L1210 [13] = assay: Antitumor activity in the mice with intraperitoneal implanted L1210 lymphoid leukemia at the dose 75 mg/kg/day x 5 was determined as percentage increase in the life span as compared with control tumor bearers; assay type: functional; details: Mus musculus, L1210, ip; summary of the method: as §1
L1210 [14] = assay: Antitumor activity in the mice with intraperitoneal implanted L1210 lymphoid leukemia at the dose 25 mg/kg/day x 5 was determined as Survival time in days; Range is 8-21 days; assay type: functional, Mus musculus; summary of the method: as §3
L1210 [15] = assay: Antitumor activity in the mice with intraperitoneal implanted L1210 lymphoid leukemia at the dose 25 mg/kg/day x 5 was determined as percentage increase in the life span as compared with control tumor bearers; assay type: functional; details: Mus musculus, L1210, ip; summary of the method: as §3
L1210 [16] = assay: Antitumor activity in the mice with intraperitoneal implanted L1210 lymphoid leukemia at the dose 75 mg/kg/day x 5 was determined as Survival time in days; Range is 14- >45 days; assay type: functional, Mus musculus; summary of the method: as §1
L1210 [17] = assay: Antitumor activity in the mice with intraperitoneal implanted L1210 lymphoid leukemia at the dose of 19.1 and 26 mg/kg/day x 5 was determined as mean survival of treated group compared to untreated; 10.5/10; assay type: functional, Mus musculus; summary of the method: as §1
L1210 [18] = assay: Antitumor activity in mice with intraperitoneal implanted L1210 lymphoid leukemia at the dose 9.2 and 12.6 mg/kg/day x 5 was determined as weight change (g/mouse) on 8th day; assay type: functional; summary of the method: as §3
L1210 [19] = assay: Antitumor activity in the mice with intraperitoneal implanted L1210 lymphoid leukemia at the dose of 9.2 and 12.6 mg/kg/day x 5 was determined as mean survival of treated group compared to untreated; 16.5/11; assay type: functional, Mus musculus
L1210 [20] = assay: Antitumor activity in mice with intraperitoneal implanted L1210 lymphoid leukemia at the dose 19.1 and 26 mg/kg/day x 5 was determined as weight change (g/mouse) on 8th day; assay type: functional; summary of the method: as §3
L1210 [21] = assay: Antitumor activity in the mice with intraperitoneal implanted L1210 lymphoid leukemia at the dose 9.2 and 12.6 mg/kg/day x 5 was determined as Survival time in days; Range is 13-23 days; assay type: functional, Mus musculus; summary of the method: as §1
L1210 [22] = assay: Antitumor activity in the mice with intraperitoneal implanted L1210 lymphoid leukemia at the dose 19.1 and 26 mg/kg/day x 5 was determined and number of animals survived on 30 th day were reported; 0/8; assay type: functional, Mus musculus; summary of the method: as §3
L1210 [23] = assay: Antitumor activity in the mice with intraperitoneal implanted L1210 lymphoid leukemia at the dose 9.2 and 12.6 mg/kg/day x 5 was determined as percentage increase in the life span as compared with control tumor bearers; assay type: functional, Mus musculus; summary of the method: as §1
L1210 [24] = assay: Antitumor activity in the mice with intraperitoneal implanted L1210 lymphoid leukemia at the dose 9.2 and 12.6 mg/kg/day x 5 was determined and number of animals survived on 30 th day were reported; 0/6; assay type: functional, Mus musculus; summary of the method: as §1
L1210 [25] = assay: Antitumor activity in the mice with intraperitoneal implanted L1210 lymphoid leukemia at the dose 19.1 and 26 mg/kg/day x 5 was determined as percentage increase in the life span as compared with control tumor bearers; assay type: functional, Mus musculus; summary of the method: as §3
L1210 [26] = assay: Antitumor activity in the mice with intraperitoneal implanted L1210 lymphoid leukemia at the dose 19.1 and 26 mg/kg/day x 5 was determined as Survival time in days; Range is 9-12 days; assay type: functional, Mus musculus; summary of the method: as §3

Which T/C (L1210 [1]) does the source give for `C[C@]12CC[C@H]3[C@@H](CCC4=CC(=O)CC[C@@]43C)[C@@H]1CC[C@@H]2C(=O)COP(=O)(O)OC[C@H]1O[C@@H](n2ccc(N)nc2=O)[C@@H](O)[C@@H]1O` here?
Its T/C is 18.5.

And the T/C (L1210 [2])?
The T/C was 19.

And the T/C (L1210 [3])?
The T/C was 16.

What about the Weight change (L1210 [4]) of the same compound?
Its Weight change is -0.09 g mouse-1.

What about the “ED 50” value (L1210 [5]) of the same compound?
Its value is 0.05 µM.

What about the Weight change (L1210 [6]) of the same compound?
Its Weight change is -0.54 g mouse-1.

And the Weight change (L1210 [7])?
Its Weight change is -0.94 g mouse-1.

What about the Survivors (L1210 [8]) of the same compound?
Its Survivors is 0.

And the Survival time (L1210 [9])?
The Survival time was 17 days.

What about the Survivors (L1210 [10]) of the same compound?
Its Survivors is 0.

And the Survivors (L1210 [11])?
The Survivors was 1.

And the ILS at 50 mg/kg/day (L1210 [12])?
Its ILS at 50 mg/kg/day is 138%.

And the ILS at 75 mg/kg/day (L1210 [13])?
The ILS at 75 mg/kg/day was 95%.

What about the Survival time (L1210 [14]) of the same compound?
The Survival time was 8 days.

And the ILS at 25 mg/kg/day (L1210 [15])?
The ILS at 25 mg/kg/day was 88%.

And the Survival time (L1210 [16])?
The Survival time was 14 days.

What does the source list for `C[C@]12CC[C@H]3[C@@H](CCC4=CC(=O)CC[C@@]43C)[C@@H]1CC[C@@H]2C(=O)O.Nc1ccn([C@@H]2O[C@H](CO)[C@@H](O)[C@@H]2O)c(=O)n1`?
T/C (L1210 [17]): 10.5; Weight change (L1210 [18]): -3.58 g mouse-1; T/C (L1210 [19]): 16.5; Weight change (L1210 [20]): -4.25 g mouse-1; Survival time (L1210 [21]): 13 days; Survivors (L1210 [22]): 0; ILS (L1210 [23]): 50%; Survivors (L1210 [24]): 0; ILS (L1210 [25]): 5%; Survival time (L1210 [26]): 9 days
